According to ChEMBL document CHEMBL3525931, “Stereoselective interaction of pantoprazole with ABCG2. II. In vitro flux analysis” (Drug Metab Dispos, 2012):

Assays:
[1] = biological target: T1, ABCG2 (Rattus norvegicus, UniProt Q80W57); test: Asymmetry efflux ratio in MDCK2 cells expressing rat ABCG2 assessed as ABCG2-mediated drug transport ratio at 10 uM after 0.5 to 1 hrs by HPLC method; assay type: ADME, cell-based
T1 sequence (Q80W57 whole entry): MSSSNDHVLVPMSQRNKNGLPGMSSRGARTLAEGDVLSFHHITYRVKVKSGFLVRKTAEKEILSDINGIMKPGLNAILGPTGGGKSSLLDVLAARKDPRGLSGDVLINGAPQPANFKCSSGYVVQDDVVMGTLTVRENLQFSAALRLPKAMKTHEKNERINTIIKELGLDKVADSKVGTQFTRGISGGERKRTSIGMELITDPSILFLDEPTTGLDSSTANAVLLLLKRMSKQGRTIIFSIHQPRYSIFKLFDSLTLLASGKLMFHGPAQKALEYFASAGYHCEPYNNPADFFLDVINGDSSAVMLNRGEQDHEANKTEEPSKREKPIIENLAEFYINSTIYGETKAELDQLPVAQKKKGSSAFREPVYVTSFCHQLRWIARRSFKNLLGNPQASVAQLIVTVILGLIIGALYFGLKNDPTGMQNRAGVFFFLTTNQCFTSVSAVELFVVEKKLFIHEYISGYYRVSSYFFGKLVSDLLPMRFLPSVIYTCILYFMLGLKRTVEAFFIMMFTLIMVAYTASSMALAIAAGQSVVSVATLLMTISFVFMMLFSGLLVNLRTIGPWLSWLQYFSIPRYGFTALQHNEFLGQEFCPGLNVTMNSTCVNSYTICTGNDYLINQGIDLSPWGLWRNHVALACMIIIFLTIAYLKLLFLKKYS
How it was run: (§1)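 Mock (empty pcDNA3.1) or rat Abcg2/human ABCG2-transfected MDCKII, G418-selected, seeded on 3.0-μm Transwell filters at 1.0×10^6 cells/well, grown 4 days to TEER >200 Ω·cm². Single isomer loaded apical or basolateral in serum-free Opti-MEM I with 0.2 μCi/ml [3H]mannitol, 37°C 5% CO2. Receiver sampled at 0.5 and 1 h. Quantified by HPLC-UV 290 nm. Permeability = initial rate/(area × donor concentration). Efflux ratio = B→A rate / A→B rate. n = 3, mean ± S.D.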

[2] = biological target: T2, ABCG2 (Homo sapiens, UniProt Q9UNQ0); test: Asymmetry efflux ratio in MDCK2 cells expressing human ABCG2 assessed as ABCG2-mediated drug transport ratio at 50 uM after 0.5 to 1 hrs by HPLC method; assay type: ADME, cell-based; how it was run: as §1
T2 sequence (Q9UNQ0 whole entry): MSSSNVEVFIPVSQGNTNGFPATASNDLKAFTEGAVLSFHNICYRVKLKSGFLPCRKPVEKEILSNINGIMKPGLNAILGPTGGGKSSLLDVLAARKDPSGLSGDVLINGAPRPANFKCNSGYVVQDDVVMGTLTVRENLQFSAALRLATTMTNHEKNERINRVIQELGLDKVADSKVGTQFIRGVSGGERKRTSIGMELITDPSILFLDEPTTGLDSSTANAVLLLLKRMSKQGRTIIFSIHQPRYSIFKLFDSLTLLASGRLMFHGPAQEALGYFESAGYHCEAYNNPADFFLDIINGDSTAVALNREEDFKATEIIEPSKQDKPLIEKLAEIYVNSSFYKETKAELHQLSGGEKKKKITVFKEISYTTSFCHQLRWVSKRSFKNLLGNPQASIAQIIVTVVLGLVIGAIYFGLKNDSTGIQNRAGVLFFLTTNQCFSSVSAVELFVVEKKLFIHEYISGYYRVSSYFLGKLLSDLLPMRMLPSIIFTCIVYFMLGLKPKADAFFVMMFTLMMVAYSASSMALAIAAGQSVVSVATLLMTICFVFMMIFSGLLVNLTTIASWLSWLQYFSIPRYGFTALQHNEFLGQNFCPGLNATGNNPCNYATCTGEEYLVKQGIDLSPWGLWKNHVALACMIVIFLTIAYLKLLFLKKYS

[3] = biological target: T3, Broad substrate specificity ATP-binding cassette transporter ABCG2 (Rattus norvegicus, UniProt Q80W57); test: Observed permeability in MDCK2 cells expressing rat ABCG2 assessed as ABCG2-mediated basolateral to apical transport at 30 uM after 0.5 to 1 hrs by HPLC method; assay type: ADME, cell-based; settings: mdck-ii
T3 sequence (Q80W57 whole entry): T1 sequence (Q80W57 whole entry)
How it was run: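 rAbcg2-transfected MDCKII monolayers seeded at 1.0×10^6 cells/well on 3.0-μm filters, grown 4 days to TEER >200 Ω·cm². Serum-free Opti-MEM I on both sides. Individual PAN isomer plus 0.2 μCi/ml [3H]mannitol loaded basolaterally, 37°C, 5% CO2. Receiver sampled at 0.5 and 1 h, PAN quantified by HPLC-UV 290 nm. P_obs = initial transfer rate/(area × initial donor concentration). Mean ± S.D., n = 3.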

[4] = biological target: T3, Broad substrate specificity ATP-binding cassette transporter ABCG2; test: Observed permeability in MDCK2 cells expressing rat ABCG2 assessed as ABCG2-mediated basolateral to apical transport at 3 uM after 0.5 to 1 hrs by HPLC method; assay type: ADME, cell-based; settings: mdck-ii; how it was run: as §1
[5] = Asymmetry efflux ratio in MDCK2 cells assessed as drug transport ratio at 10 uM after 0.5 to 1 hrs by HPLC method; assay type: ADME, cell-based, Canis lupus familiaris, MDCK-II; settings: dog, MDCK; how it was run: as §1
[6] = biological target: T4, Broad substrate specificity ATP-binding cassette transporter ABCG2 (Homo sapiens, UniProt Q9UNQ0); test: Observed permeability in MDCK2 cells expressing human ABCG2 assessed as ABCG2-mediated apical to basolateral transport at 3 uM after 0.5 to 1 hrs by HPLC method; assay type: ADME, cell-based; settings: mdck-ii; how it was run: as §1
T4 sequence (Q9UNQ0 whole entry): T2 sequence (Q9UNQ0 whole entry)

[7] = Asymmetry efflux ratio in MDCK2 cells assessed as drug transport ratio at 3 uM after 0.5 to 1 hrs by HPLC method; assay type: ADME, cell-based, Canis lupus familiaris, MDCK-II; settings: dog, MDCK; how it was run: as §1
[8] = biological target: T3, Broad substrate specificity ATP-binding cassette transporter ABCG2; test: Observed permeability in MDCK2 cells expressing rat ABCG2 assessed as ABCG2-mediated apical to basolateral transport at 10 uM after 0.5 to 1 hrs by HPLC method; assay type: ADME, cell-based; settings: mdck-ii; how it was run: as §1
[9] = Observed permeability in MDCK2 cells assessed as apical to basolateral transport at 200 uM after 0.5 to 1 hrs by HPLC method; assay type: ADME, cell-based, Canis lupus familiaris; settings: dog, mdck-ii; how it was run: as §1
[10] = biological target: T3, Broad substrate specificity ATP-binding cassette transporter ABCG2; test: Observed permeability in MDCK2 cells expressing rat ABCG2 assessed as ABCG2-mediated basolateral to apical transport at 10 uM after 0.5 to 1 hrs by HPLC method; assay type: ADME, cell-based; settings: mdck-ii; how it was run: as §1
[11] = Observed permeability in MDCK2 cells assessed as basolateral to apical transport at 3 uM after 0.5 to 1 hrs by HPLC method; assay type: ADME, cell-based, Canis lupus familiaris; settings: dog, mdck-ii; how it was run: as §1
[12] = biological target: T4, Broad substrate specificity ATP-binding cassette transporter ABCG2; test: Observed permeability in MDCK2 cells expressing human ABCG2 assessed as ABCG2-mediated basolateral to apical transport at 30 uM after 0.5 to 1 hrs by HPLC method; assay type: ADME, cell-based; settings: mdck-ii; how it was run: as §1
[13] = biological target: T3, Broad substrate specificity ATP-binding cassette transporter ABCG2; test: Observed permeability in MDCK2 cells expressing rat ABCG2 assessed as ABCG2-mediated apical to basolateral transport at 200 uM after 0.5 to 1 hrs by HPLC method; assay type: ADME, cell-based; settings: mdck-ii; how it was run: as §1
[14] = Observed permeability in MDCK2 cells assessed as basolateral to apical transport at 30 uM after 0.5 to 1 hrs by HPLC method; assay type: ADME, cell-based, Canis lupus familiaris; settings: dog, mdck-ii; how it was run: as §1
[15] = Asymmetry efflux ratio in MDCK2 cells assessed as drug transport ratio at 200 uM after 0.5 to 1 hrs by HPLC method; assay type: ADME, cell-based, Canis lupus familiaris, MDCK-II; settings: dog, MDCK; how it was run: as §1
[16] = biological target: T1, ABCG2; test: Asymmetry efflux ratio in MDCK2 cells expressing rat ABCG2 assessed as ABCG2-mediated drug transport ratio at 50 uM after 0.5 to 1 hrs by HPLC method; assay type: ADME, cell-based; how it was run: as §1

Row | Structure (SMILES) | efflux ratio at 10 µM [1] | efflux ratio at 50 µM [2] | Papp [3] [uL/hr/cm2] | Papp [4] [uL/hr/cm2] | efflux ratio at 10 µM [5] | Papp [6] [uL/hr/cm2] | efflux ratio at 3 µM [7] | Papp [8] [uL/hr/cm2] | Papp [9] [uL/hr/cm2] | Papp [10] [uL/hr/cm2] | Papp [11] [uL/hr/cm2] | Papp [12] [uL/hr/cm2] | Papp [13] [uL/hr/cm2] | Papp [14] [uL/hr/cm2] | efflux ratio at 200 µM [15] | efflux ratio at 50 µM [16]
1 | COc1ccnc(C[S@@+]([O-])c2nc3cc(OC(F)F)ccc3[nH]2)c1OC | 11 | 2.45 | 206 | 238 | 1.07 | 30 | 1.01 | 20.9 | 142 | 229 | 117 | 240 | 126 | 116 | 0.98 | 2.46
2 | COc1ccnc(C[S@+]([O-])c2nc3cc(OC(F)F)ccc3[nH]2)c1OC | 7.44 | 1.44 | 151 | 253 | 1.06 | 16.9 | 1.01 | 30.1 | 130 | 224 | 120 | 211 | 127 | 123 | 0.99 | 1.26
